Source: article PMC8771160 (Oncology Reports, 2022)

Experiments:
BC3 = assay: Cell proliferation assay; assay type: cell-based; conditions: KSHV (+) cell line BC3, 24 h
In short: (§1)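 PEL lines, KSHV-negative B-lymphoma lines or PBMCs were seeded at 1×10^4 cells/well and cultured with or without test compound at 37°C for 24 h. Cell Count Reagent SF was added (10 µl to 90 µl suspension) for 2 h at 37°C, and OD was read at 450 nm. Viability is expressed as % of untreated cells.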

Ramos = assay: Cell proliferation assay; assay type: cell-based; conditions: KSHV (−) cell line Ramos, 24 h
In short: as §1

DG75 = assay: Cell proliferation assay; assay type: cell-based; conditions: KSHV (−) cell line DG75, 24 h
In short: as §1

HIV RT = conditions: cited from earlier work
HBL6 = assay: Cell proliferation assay; assay type: cell-based; conditions: KSHV (+) cell line HBL6, 24 h
In short: as §1

[1] = tested on: KSHV-uninfected B cell lines; assay: Cell proliferation assay, KSHV-uninfected B cell lines as a group; assay type: cell-based; conditions: 6.25 and 12.5 µM, 24 h
In short: as §1

[2] = tested on: influenza virus endonuclease; conditions: cited from earlier work
[3] = tested on: cancer cell proliferation; conditions: cited from earlier work
HCV NS5B = conditions: cited from earlier work
BCBL1 = assay: Cell proliferation assay; assay type: cell-based; conditions: KSHV (+) cell line BCBL1, 24 h
In short: as §1

Substance: 1,1,1′,1′-tetramethyl [60]fullerenodipyrrolidinium diiodide [Derivative #1]
- CC50 (BC3): 15.5 µM
- CC50 (Ramos): 24.9 µM
- CC50 (DG75): 23.4 µM
- HIV RT inhibitory activity (HIV RT): displayed HIV RT inhibitory activity
- CC50 (HBL6): 19.7 µM
- viability of DG75 and Ramos cells compared with the controls [1]: increased the viability
- influenza virus endonuclease inhibitory activity [2]: inhibitory activities
- cancer cell proliferation [3]: suppressed cancer cell proliferation
- HCV NS5B inhibitory activity (HCV NS5B): inhibiting
- CC50 (BCBL1): > 25 µM
